Shown are actives, neighbours in structure and some others; about 1.8% of the full set was active somewhere.
M4 antag: human M4 muscarinic receptor antagonists, primary screen, CHO cells, Fluo-8 calcium fluorescence; hit rate 0.73% among 360,000; CHO-hM4 cells, ACh EC80; AID 624125, 2012; Muscarinic acetylcholine receptor M4 (Homo sapiens), P08173; inhibition, % at 3 µM;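 active means inhibition above its plate's cutoff, the mean inhibition of sample wells plus 3 SD, cut at about 27% in these data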;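 further: 0% = acetylcholine EC80 with DMSO and 100% = DMSO without agonist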
Target sequence (P08173 whole entry, looked up): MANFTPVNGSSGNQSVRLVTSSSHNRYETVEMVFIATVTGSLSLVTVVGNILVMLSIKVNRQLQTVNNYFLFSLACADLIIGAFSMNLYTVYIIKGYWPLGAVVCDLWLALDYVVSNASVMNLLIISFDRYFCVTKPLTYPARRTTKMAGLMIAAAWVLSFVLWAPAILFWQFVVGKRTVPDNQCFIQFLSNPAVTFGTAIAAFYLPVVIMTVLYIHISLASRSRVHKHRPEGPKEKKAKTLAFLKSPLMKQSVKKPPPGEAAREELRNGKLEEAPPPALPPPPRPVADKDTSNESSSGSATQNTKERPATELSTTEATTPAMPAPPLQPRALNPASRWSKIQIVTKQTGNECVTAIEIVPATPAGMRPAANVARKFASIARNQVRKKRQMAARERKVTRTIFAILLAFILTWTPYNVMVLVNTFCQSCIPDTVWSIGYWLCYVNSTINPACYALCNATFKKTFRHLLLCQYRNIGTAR
CHRM5 agonist: human M5 muscarinic receptor agonists, primary screen, CHO-K1 cells, Fluo-8 calcium fluorescence; Muscarinic acetylcholine receptor M5 (Homo sapiens), P08912; CHO-K1 hM5 cells; 0% DMSO wells, 100% maximal acetylcholine response; activation, % at 3 µM; hit rate 0.19% among 360,000; AID 624037, 2012;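 active means activation above the run's mean over test compounds plus 3 SD, cut at about 23% in these data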;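 further: signal is peak over basal fluorescence ratio across the kinetic read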
CHRM5 antagonist: human M5 muscarinic receptor antagonists, primary screen, CHO cells, Fluo-8 calcium fluorescence; Muscarinic acetylcholine receptor M5 (Homo sapiens), P08912; CHO-hM5 cells, ACh EC80; inhibition, % at 3 µM; hit rate 0.59% among 360,000; AID 624040, 2012;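 active means inhibition above a per-plate cutoff, the mean of that plate's test compounds plus 3 SD, cut at about 27% in these data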;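 further: 0% = acetylcholine EC80 with DMSO and 100% = DMSO without agonist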
M4 PAM: human M4 muscarinic receptor positive allosteric modulators, primary screen, CHO-K1 cells, Fluo-8 calcium fluorescence | activation, % at 3 µM | hit rate 0.4% among 360,000 | Muscarinic acetylcholine receptor M4 (Homo sapiens), P08173 | CHO-K1 hM4/Gqi5, ACh EC20; 0% = ACh EC20, 100% = maximal ACh;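 active means activation above its plate's cutoff, the mean activation of sample wells plus 3 SD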
CHRM5 PAM: human M5 muscarinic receptor positive allosteric modulators, primary screen, CHO-K1 cells, Fluo-8 calcium fluorescence. Muscarinic acetylcholine receptor M5 (Homo sapiens), P08912. AID 624038, 2012. activation, % at 3 µM. CHO-K1 hM5, ACh EC20 PAM; 0% = ACh EC20, 100% = ACh EC100. hit rate 0.3% among 360,000;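 active means activation above the run cutoff, the mean activation of all test compounds plus 3 SD, cut at about 18% in these data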
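Assay system: CHO-K1 hM5 cells. Also added: acetylcholine at EC20 concentration, added after compound. Dosing: 3 µM, single dose. Times: compound preincubation 140 s before EC20 acetylcholine addition. Signal: Fluo-8 calcium fluorescence. Measure: % activation relative to EC20 and EC100 ACh responses. Repeats: singlicate, one well per test compound.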
CHRM4 agonist: human M4 muscarinic receptor agonists, primary screen, CHO-K1 cells, Fluo-8 calcium fluorescence | CHO-K1 hM4/Gqi5; vehicle 0%, full acetylcholine response 100% | Muscarinic acetylcholine receptor M4 (Homo sapiens), P08173 | activation, % at 3 µM | hit rate 0.14% among 360,000;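 active means activation above the run mean over all test wells plus 3 SD, cut at about 32% in these data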;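 further: peak over basal fluorescence ratio per well then scaled between controls; 0% = DMSO wells and 100% = acetylcholine at EC100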
* hit, by the source's call.

SMILES	M4 antag	CHRM5 agonist	CHRM5 antagonist	M4 PAM	CHRM5 PAM	CHRM4 agonist
CCc1ccc(-c2csc(NC(=O)C3CC(=O)N(c4ccc5c(c4)OCCO5)C3)n2)cc1 (stereo not drawn)	-3	2	-1	30*	-12	5
CCc1nc2ccc(C(=O)NCCc3ccccn3)cn2c1N(C)CCC(C)C	6	-1	5	-7	-3	4
Nc1nc(N)c(N=O)c(Nc2cccc(Cl)c2)n1	-9	45*	-7	5	-1	7
CCN(C(=O)c1cccs1)c1nc(-c2ccc(OC)cc2)cs1	-5	-1	-10	4	5	0
O=[N+]([O-])c1ccc(NN=Cc2cccc(O)c2)nc1	-10	6	8	-2	-7	11
O=C(N/N=C/C=C/c1ccccc1)C1CC1c1ccccc1 (stereo not drawn)	4	-10	-10	17*	-2	3
COc1cc(/C=C2/C(=O)NN(c3ccc(Cl)cc3)C2=O)cc(Br)c1O	-1	6	-4	3	20*	0
Cc1cccc(C(=O)Nc2ccc(C(=O)/C=C/c3ccncc3)cc2)c1	33*	4	2	-13	7	17
Cc1ccc2nc(-c3ccc(Cl)cc3)c(Cc3cccc(Cl)c3)n2c1	-3	-6	1	-4	-20	-1
Cc1ccc(NC(=O)c2cncc(Br)c2)c([N+](=O)[O-])c1	-9	0	-1	23*	-2	1
COCC(=O)NNS(=O)(=O)c1ccccc1[N+](=O)[O-]	0	0	14	4	20*	1
CSc1ccc(CN2CCC(Cc3ccccc3)CC2)cc1	28*	-25	1	-18	-15	1
O=C(Nc1ccc(S(=O)(=O)N2CCc3ccccc3C2)cc1)C1CCCO1 (stereo not drawn)	0	5	6	1	-3	8
O=C(Nc1cc(=O)[nH]c2ncnn12)c1ccco1	14	0	1	6	0	0
O=C(OCC(=O)N1CCOCC1)c1cc(=O)[nH]c2ccccc12	-5	5	-10	2	-3	1
CCOc1cc(N2CCOCC2)c(OCC)cc1NC(=O)c1cc(-c2ccco2)nc2ccccc12	29*	4	22	-24	-13	17
O=C(Nc1nnc(COc2ccccc2)s1)c1ccco1	-8	0	-2	16*	2	3
COc1ccc(C(=O)n2nc(C)c(Br)c2C)cc1	4	-10	-10	12	21*	1
COc1ccc2c(c1)Cc1sc(NC(=O)c3ccccc3)nc1-2	-8	5	3	18*	4	5
CC1Cc2cc(C3(O)C(=O)c4ccccc4C3=O)ccc2N1 (stereo not drawn)	31*	-7	-2	-17	4	0
Cc1ccc(Cl)cc1NC(=O)N(C)CCO	-8	-3	-1	1	-4	0
CCC(CC)COC(=O)C1=C(C)NC(=O)NC1c1ccc(N(C)C)cc1 (stereo not drawn)	1	-6	9	3	1	-2
Nc1c(-c2ccccc2)cnn1-c1cccc([N+](=O)[O-])c1	-5	-8	7	-4	-17	2
OC(CCN1CCCCC1)c1ccc(-c2ccccc2)cc1 (stereo not drawn)	14	-5	7	-13	-2	3
CNC(=O)c1cc2cccc(OC)c2oc1=O	-6	1	0	6	2	1
SMILES	M4 antag	CHRM5 agonist	CHRM5 antagonist	M4 PAM	CHRM5 PAM	CHRM4 agonist
CC(C)(C)N(Cc1cc2ccccc2[nH]c1=O)C(=O)C1CCCCC1	2	11	79*	2	0	0
C=CCN(c1ccc(C(=O)N2CCN(c3ccc(F)cc3)CC2)cc1)S(C)(=O)=O	-3	3	42*	4	-2	1
O/N=C/c1cccc[n+]1CCCCCC[n+]1ccccc1/C=N/O	13	-21	3	-9	3	0
Cc1nn(CC(=O)N2CCN(c3ccccc3)CC2)c(C)c1[N+](=O)[O-]	37*	-3	7	-25	1	2
COc1ccc(-c2coc3c(C(=O)NCc4ccc(OC)c(OC)c4)cccc23)c(C)c1	37*	6	36*	-10	-15	16
COC(=O)c1ccc(S(=O)(=O)N2CCCN(Cc3ccccc3)CC2)n1C	-8	-6	4	-6	0	2
Cc1cccc(CSC2=NCCN2S(=O)(=O)c2ccc(F)cc2)c1	4	-6	-1	-10	-9	-2
O=C1CN(C(=O)c2c(F)cccc2F)C(c2ccc(F)cc2)c2cc(F)ccc2N1 (stereo not drawn)	-14	2	-1	2	-1	7
CCOC(=O)CC1(CCc2ccccc2)Oc2ccccc2O1	3	-3	-5	-2	0	0
NC(=O)CC(NC(=O)Cc1cccc2ccccc12)c1ccc(NC2CCCC2)c([N+](=O)[O-])c1 (stereo not drawn)	1	2	3	3	-2	1
O=[N+]([O-])c1cccc(/C=N/n2cnnc2)c1	7	-1	4	20*	1	0
COc1cc(OC)cc(C(=O)NCCCCc2ccccc2)c1	-3	4	5	-24	-5	9
Cc1cc(Cl)c(S(=O)(=O)N2CCSCC2)cc1OCC(N)=O	1	3	-16	19*	-1	4
O=C(Nc1cc(Cl)cc(Cl)c1)C1CCCC1	0	-4	11	-9	-8	4
S=C1NC[C@H](Cc2cccc3ccccc23)N1CC1CCCCC1	-4	-1	5	10	7	4
Cc1nc2ccccc2c(=O)n1NC(=O)c1cccc(Cl)c1	28*	1	20	-11	-11	15
COC(c1ccccc1)c1nnc(CCC(=O)N2CCN(Cc3cccs3)CC2)o1 (stereo not drawn)	1	-3	4	-1	-2	2
Cc1c(C(=O)NCc2ccc3c(c2)OCCO3)sc(=O)n1Cc1ccc(C(=O)N(C)C)cc1	3	4	-2	-2	-7	6

Assay outcomes (PubChem BioAssay)
